Source: the array DNA melting data of Ke et al. (doi:10.1101/2024.01.08.574731)

Legend:
[1] = folding enthalpy; higher = less favourable; fluorescence melt of hairpins on a sequencing array, two-state fit; settings: sodium 0.088 M
Summary of the method: (§1)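 Library hairpins on a sequenced MiSeq flow cell carried annealed Cy3 and quencher oligos, and their Cy3 fluorescence was imaged in 50 mM Na-HEPES pH 8.0 with 25 mM NaCl, in 2.5 °C steps up to 60 °C. Signals were normalised to Cy3 before quenching and to control constructs. Melting temperature and folding enthalpy were obtained from bootstrapped two-state fits, combined by inverse-variance weighting across four replicates, and the fitted temperatures were then raised by 9.35 °C to match UV melts.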

[2] = melting temperature; fluorescence melt of hairpins on a sequencing array, two-state fit, raised by 9.35 °C to match UV melts; settings: sodium 0.088 M
Summary of the method: as §1

AACACGAAAGTGTT (((((....)))))
folding enthalpy [1]: -18.9 kcal/mol
Tm [2]: 56.8 °C

AACGGGAAACCGTT (((((....)))))
folding enthalpy [1]: -18.5 kcal/mol
Tm [2]: 50.6 °C

AACTCGAAAGAGTT (((((....)))))
folding enthalpy [1]: -17.7 kcal/mol
Tm [2]: 50.7 °C

AATTGGAAACAATT (((((....)))))
folding enthalpy [1]: -11.3 kcal/mol
Tm [2]: 31.6 °C

ACAATGAAAATTGT (((((....)))))
folding enthalpy [1]: -11.1 kcal/mol
Tm [2]: 34.8 °C

ACACAGAAATGTGT (((((....)))))
folding enthalpy [1]: -14.7 kcal/mol
Tm [2]: 45.9 °C

ACCAGGAAACTGGT (((((....)))))
folding enthalpy [1]: -21.4 kcal/mol
Tm [2]: 49.2 °C

ACCGTGAAAACGGT (((((....)))))
folding enthalpy [1]: -17 kcal/mol
Tm [2]: 55.4 °C

ACGGAGAAATCCGT (((((....)))))
folding enthalpy [1]: -19 kcal/mol
Tm [2]: 49.2 °C

ACTAGGAAACTAGT (((((....)))))
folding enthalpy [1]: -13.9 kcal/mol
Tm [2]: 37.9 °C

ACTCAGAAATGAGT (((((....)))))
folding enthalpy [1]: -22 kcal/mol
Tm [2]: 36.7 °C

ACTGGGAAACCAGT (((((....)))))
folding enthalpy [1]: -15.9 kcal/mol
Tm [2]: 47.6 °C

AGAAGCAGAAATGGTTCT ((((.((....)).))))
folding enthalpy [1]: -27.4 kcal/mol
Tm [2]: 34.5 °C

AGACAGAAATGTCT (((((....)))))
folding enthalpy [1]: -15.8 kcal/mol
Tm [2]: 41.7 °C

AGAGTGAAAACTCT (((((....)))))
folding enthalpy [1]: -16.6 kcal/mol
Tm [2]: 40.8 °C

AGATTGAAAAATCT (((((....)))))
folding enthalpy [1]: -10.8 kcal/mol
Tm [2]: 28.9 °C

AGCGTGAAAACGCT (((((....)))))
folding enthalpy [1]: -18.5 kcal/mol
Tm [2]: 65.6 °C

AGCTCGAAAGAGCT (((((....)))))
folding enthalpy [1]: -20.8 kcal/mol
Tm [2]: 68.6 °C

AGCTGGAAACAGCT (((((....)))))
folding enthalpy [1]: -23.3 kcal/mol
Tm [2]: 54.3 °C

AGGCTGAAAAGCCT (((((....)))))
folding enthalpy [1]: -16.9 kcal/mol
Tm [2]: 62.6 °C

AGGTGGAAACACCT (((((....)))))
folding enthalpy [1]: -19.2 kcal/mol
Tm [2]: 52.6 °C

AGTAACTGAAAAGTTACT (((((((....)))))))
folding enthalpy [1]: -32.3 kcal/mol
Tm [2]: 51.6 °C

AGTATGAAAATACT (((((....)))))
folding enthalpy [1]: -15.2 kcal/mol
Tm [2]: 32 °C

AGTCAGAAATGACT (((((....)))))
folding enthalpy [1]: -18.9 kcal/mol
Tm [2]: 43.3 °C

ATCATGAAAATGAT (((((....)))))
folding enthalpy [1]: -13.8 kcal/mol
Tm [2]: 38.5 °C

ATCCTGAAAAGGAT (((((....)))))
folding enthalpy [1]: -18.9 kcal/mol
Tm [2]: 45.2 °C

ATGACGAAAGTCAT (((((....)))))
folding enthalpy [1]: -19.1 kcal/mol
Tm [2]: 56.8 °C

ATGCTGAAAAGCAT (((((....)))))
folding enthalpy [1]: -18.6 kcal/mol
Tm [2]: 50.8 °C

ATGTGGAAACACAT (((((....)))))
folding enthalpy [1]: -20.3 kcal/mol
Tm [2]: 46.1 °C

CAACGGAAACGTTG (((((....)))))
folding enthalpy [1]: -25.9 kcal/mol
Tm [2]: 52.6 °C

CAAGCAGAAATGGTTG (((.((....)).)))
folding enthalpy [1]: -19.3 kcal/mol
Tm [2]: 33.6 °C

CAATCCGAAAGGCTTG (((.((....)).)))
folding enthalpy [1]: -17 kcal/mol
Tm [2]: 34.7 °C

CAATTGAAAAATTG (((((....)))))
folding enthalpy [1]: -13.6 kcal/mol
Tm [2]: 35.6 °C

CACAGGAAACTGTG (((((....)))))
folding enthalpy [1]: -21 kcal/mol
Tm [2]: 50.2 °C

CACCTGAAAAGGTG (((((....)))))
folding enthalpy [1]: -23.8 kcal/mol
Tm [2]: 54.4 °C

CACGTGAAAACGTG (((((....)))))
folding enthalpy [1]: -24.9 kcal/mol
Tm [2]: 58.6 °C

CACTTGAAAAAGTG (((((....)))))
folding enthalpy [1]: -21.2 kcal/mol
Tm [2]: 43.6 °C

CAGCAGAAATGCTG (((((....)))))
folding enthalpy [1]: -25.6 kcal/mol
Tm [2]: 53 °C

CAGGGGAAACCCTG (((((....)))))
folding enthalpy [1]: -23.2 kcal/mol
Tm [2]: 52.5 °C

CAGTGGAAACACTG (((((....)))))
folding enthalpy [1]: -23 kcal/mol
Tm [2]: 51.7 °C

CATATGAAAATATG (((((....)))))
folding enthalpy [1]: -11.8 kcal/mol
Tm [2]: 32.2 °C

CATGGGAAACCATG (((((....)))))
folding enthalpy [1]: -22.3 kcal/mol
Tm [2]: 47.8 °C

CATGTGAAAACATG (((((....)))))
folding enthalpy [1]: -23.3 kcal/mol
Tm [2]: 47.2 °C

CCAACGAAAGTTGG (((((....)))))
folding enthalpy [1]: -25.4 kcal/mol
Tm [2]: 58 °C

CCAGGGAAACCTGG (((((....)))))
folding enthalpy [1]: -20.6 kcal/mol
Tm [2]: 53 °C

CCCAGGAAACTGGG (((((....)))))
folding enthalpy [1]: -20.4 kcal/mol
Tm [2]: 54.3 °C

CCCATGAAAATGGG (((((....)))))
folding enthalpy [1]: -20.9 kcal/mol
Tm [2]: 51.2 °C

CCCCTGAAAAGGGG (((((....)))))
folding enthalpy [1]: -25.4 kcal/mol
Tm [2]: 57.2 °C

CCGAGGAAACTCGG (((((....)))))
folding enthalpy [1]: -23.9 kcal/mol
Tm [2]: 55.9 °C

CCGATGAAAATCGG (((((....)))))
folding enthalpy [1]: -21.4 kcal/mol
Tm [2]: 55.6 °C

CCGTAGAAATACGG (((((....)))))
folding enthalpy [1]: -17.8 kcal/mol
Tm [2]: 47.3 °C

CCTAAGAAATTAGG (((((....)))))
folding enthalpy [1]: -8.08 kcal/mol
Tm [2]: 28.1 °C

CCTACGAAAGTAGG (((((....)))))
folding enthalpy [1]: -20.4 kcal/mol
Tm [2]: 57 °C

CCTCTGAAAAGAGG (((((....)))))
folding enthalpy [1]: -20.4 kcal/mol
Tm [2]: 48.7 °C

CGAAACGGAAACGTGTCG (((.(((....))).)))
folding enthalpy [1]: -31.5 kcal/mol
Tm [2]: 47.5 °C

CGAAAGCGGAAACGCTCG (((..(((....))))))
folding enthalpy [1]: -18.2 kcal/mol
Tm [2]: 43.5 °C

CGAAATCGGAAACGATCG (((..(((....))))))
folding enthalpy [1]: -22.6 kcal/mol
Tm [2]: 34 °C

CGAACCGGAAACGGATCG (((.(((....))).)))
folding enthalpy [1]: -27.6 kcal/mol
Tm [2]: 51.6 °C

CGAACGGAAACGTATTCG ((((((....)))..)))
folding enthalpy [1]: -17.7 kcal/mol
Tm [2]: 29.1 °C

CGAACGGAAACGTCCTCG ((((((....)))..)))
folding enthalpy [1]: -11.4 kcal/mol
Tm [2]: 26.2 °C

CGAACGGAAACGTCTCG ((((((....))).)))
folding enthalpy [1]: -29.3 kcal/mol
Tm [2]: 36.8 °C

CGAACGGAAACGTGATCG ((((((....)))..)))
folding enthalpy [1]: -19.6 kcal/mol
Tm [2]: 28.6 °C

CGAACGGAAACGTTGTCG ((((((....)))..)))
folding enthalpy [1]: -14.1 kcal/mol
Tm [2]: 36.3 °C

CGAACGGAAACGTTTCG ((((((....))).)))
folding enthalpy [1]: -26.2 kcal/mol
Tm [2]: 46.1 °C

CGAACGGAAACGTTTTCG ((((((....)))..)))
folding enthalpy [1]: -16.3 kcal/mol
Tm [2]: 30.4 °C

CGAAGCGGAAACGCGTCG (((.(((....))).)))
folding enthalpy [1]: -29.1 kcal/mol
Tm [2]: 55.1 °C

CGACAACGGAAACGTTCG (((..(((....))))))
folding enthalpy [1]: -14.3 kcal/mol
Tm [2]: 35.9 °C

CGACCCCGGAAACGGTCG (((..(((....))))))
folding enthalpy [1]: -21.3 kcal/mol
Tm [2]: 44.4 °C

CGACCGGAAACGGATCG ((((((....))).)))
folding enthalpy [1]: -33.3 kcal/mol
Tm [2]: 48.5 °C

CGACCGGAAACGGATTCG ((((((....)))..)))
folding enthalpy [1]: -16.2 kcal/mol
Tm [2]: 33.6 °C

CGACCGGAAACGGCTTCG ((((((....)))..)))
folding enthalpy [1]: -17 kcal/mol
Tm [2]: 28.5 °C

CGACCGGAAACGGGTCG ((((((....))).)))
folding enthalpy [1]: -32.4 kcal/mol
Tm [2]: 56.9 °C

CGACGACGGAAACGTTCG (((..(((....))))))
folding enthalpy [1]: -14.5 kcal/mol
Tm [2]: 36.9 °C

CGACGCGGAAACGCTTCG (((.(((....))).)))
folding enthalpy [1]: -33.6 kcal/mol
Tm [2]: 50.5 °C

CGACGGCGGAAACGCTCG (((..(((....))))))
folding enthalpy [1]: -15.4 kcal/mol
Tm [2]: 38.3 °C

CGACTCGGAAACGAATCG (((.(((....))).)))
folding enthalpy [1]: -33.6 kcal/mol
Tm [2]: 41.9 °C

CGAGACCGGAAACGGTCG (((..(((....))))))
folding enthalpy [1]: -23.4 kcal/mol
Tm [2]: 57.1 °C

CGAGACGGAAACGTTTCG (((.(((....))).)))
folding enthalpy [1]: -41.5 kcal/mol
Tm [2]: 49.6 °C

CGAGCCCGGAAACGGTCG (((..(((....))))))
folding enthalpy [1]: -20.9 kcal/mol
Tm [2]: 37.5 °C

CGAGCGGAAACGCAGTCG ((((((....)))..)))
folding enthalpy [1]: -13.6 kcal/mol
Tm [2]: 38.1 °C

CGAGCGGAAACGCCTTCG ((((((....)))..)))
folding enthalpy [1]: -10.7 kcal/mol
Tm [2]: 32 °C

CGAGCGGAAACGCGGTCG ((((((....)))..)))
folding enthalpy [1]: -14.9 kcal/mol
Tm [2]: 52.8 °C

CGAGGACGGAAACGTTCG (((..(((....))))))
folding enthalpy [1]: -19.8 kcal/mol
Tm [2]: 43.1 °C

CGAGGCCGGAAACGGTCG (((..(((....))))))
folding enthalpy [1]: -19.7 kcal/mol
Tm [2]: 48.5 °C

CGAGGGCGGAAACGCTCG (((..(((....))))))
folding enthalpy [1]: -16.9 kcal/mol
Tm [2]: 48.5 °C

CGATCCGGAAACGGTTCG (((.(((....))).)))
folding enthalpy [1]: -32 kcal/mol
Tm [2]: 49.8 °C

CGATCGCGGAAACGCTCG (((..(((....))))))
folding enthalpy [1]: -15.4 kcal/mol
Tm [2]: 36.8 °C

CGATGTCGGAAACGATCG (((..(((....))))))
folding enthalpy [1]: -17.3 kcal/mol
Tm [2]: 36.2 °C

CGATTGAAAAATCG (((((....)))))
folding enthalpy [1]: -27.8 kcal/mol
Tm [2]: 46 °C

CGCACCGGAAACGGAGCG (((.(((....))).)))
folding enthalpy [1]: -37.2 kcal/mol
Tm [2]: 60.9 °C

CGCACGGAAACGTAAGCG ((((((....)))..)))
folding enthalpy [1]: -34.5 kcal/mol
Tm [2]: 46.4 °C

CGCACGGAAACGTAGCG ((((((....))).)))
folding enthalpy [1]: -30.4 kcal/mol
Tm [2]: 53.8 °C

CGCACGGAAACGTCGCG ((((((....))).)))
folding enthalpy [1]: -35.8 kcal/mol
Tm [2]: 51.1 °C

CGCACGGAAACGTTGCG ((((((....))).)))
folding enthalpy [1]: -37.7 kcal/mol
Tm [2]: 55.1 °C

CGCAGGCGGAAACGCGCG (((..(((....))))))
folding enthalpy [1]: -23 kcal/mol
Tm [2]: 56.2 °C

CGCATCGGAAACGACGCG (((.(((....))).)))
folding enthalpy [1]: -41.2 kcal/mol
Tm [2]: 51.6 °C
